Calls of active or inactive are those of the source. The calls are words filed in the database; no cut-off is given here.
Legend:
BXPC-3 [1] = assay: Inhibition of Hh signaling pathway in human BXPC-3 cells assessed as reduction in Gli1 level incubated for 48 hrs by Western blot analysis; type: cell-based; details: dose 2.5-10 µM
In short: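 Cells were treated in 6-well plates for 48 h, lysed by sonication in RIPA with PMSF, and quantified by BCA. 20-30 μg protein was run on 6-12% gradient SDS-PAGE and transferred to PVDF. Membranes were blocked 2 h at room temperature, probed with anti-Gli1 overnight at 4 °C and secondary 1.5 h at room temperature, then developed by ECL. Densitometry was normalised to β-actin; three separate experiments.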

BXPC-3 [2] = assay: Induction of apoptosis in human BXPC-3 cells assessed as necrotic cells at 2.5 uM incubated for 48 hrs by Annexin V-FITC/PI staining based flow cytometry (reference value: 0.71 %); type: functional
[3] = Toxicity in BALB/c nude mouse xenografted with human BxPC-3 cells assessed as cellular edema in spleen at 5 to 15 mg/kg, ip qd for 21 days by H and E staining based analysis; details: in vivo, 504 h
BXPC-3 [4] = assay: Induction of apoptosis in human BXPC-3 cells assessed as viable cells at 5 uM incubated for 48 hrs by Annexin V-FITC/PI staining based flow cytometry (reference value: 91.5 %); type: functional; details: read-out: Activity
BXPC-3 [5] = assay: Induction of apoptosis in human BXPC-3 cells assessed as necrotic cells at 10 uM incubated for 48 hrs by Annexin V-FITC/PI staining based flow cytometry (reference value: 0.71 %); type: functional
[6] = Toxicity in BALB/c nude mouse xenografted with human BxPC-3 cells assessed as tissue fibrosis in heart at 5 to 15 mg/kg, ip qd for 21 days by H and E staining based analysis; details: in vivo, 504 h
[7] = Toxicity in BALB/c nude mouse xenografted with human BxPC-3 cells assessed as cellular edema in kidneys at 5 to 15 mg/kg, ip qd for 21 days by H and E staining based analysis; details: in vivo, 504 h
PANC-1 [8] = assay: Induction of apoptosis in human PANC-1 cells assessed as viable cells at 5 uM incubated for 48 hrs by Annexin V-FITC/PI staining based flow cytometry (reference value: 93.2 %); type: functional; details: read-out: Activity
PANC-1 [9] = assay: Induction of cell cycle arrest in human PANC-1 cells assessed as accumulation at G2 phase at 2.5 uM incubated for 48 hrs by PI/RNase staining based flow cytometry (reference value: 5.83 %); type: functional
PANC-1 [10] = assay: Induction of cell cycle arrest in human PANC-1 cells assessed as accumulation at S phase at 2.5 uM incubated for 48 hrs by PI/RNase staining based flow cytometry (reference value: 7.58 %); type: functional
PANC-1 [11] = assay: Induction of cell cycle arrest in human PANC-1 cells assessed as accumulation at S phase at 5 uM incubated for 48 hrs by PI/RNase staining based flow cytometry (reference value: 7.58 %); type: functional
BxPC-3 [12] = assay: Antitumor activity aginst human BxPC-3 cells xenografted in BALB/c nude mouse assessed as decrease in tumor volume at 5 mg/kg, ip qd for 21 days relative to control; set-up: scale not given: the % may be the effect or the level left; details: time 21 day
[13] = Toxicity in BALB/c nude mouse xenografted with human BxPC-3 cells assessed as inflammatory infiltration in spleen at 5 to 15 mg/kg, ip qd for 21 days by H and E staining based analysis; details: in vivo, 504 h
PANC-1 [14] = assay: Induction of cell cycle arrest in human PANC-1 cells assessed as accumulation at G2 phase at 10 uM incubated for 48 hrs by PI/RNase staining based flow cytometry (reference value: 5.83 %); type: functional
BXPC-3 [15] = assay: Induction of apoptosis in human BXPC-3 cells assessed as late apoptotic cells at 10 uM incubated for 48 hrs by Annexin V-FITC/PI staining based flow cytometry (reference value: 6.72 %); type: functional
BxPC-3 [16] = assay: Antitumor activity aginst human BxPC-3 cells xenografted in BALB/c nude mouse assessed as tumor growth inhibition at 5 to 15 mg/kg, ip qd for 21 days; details: dose 5-15 mg/kg, time 21.0 day
PANC-1 [17] = assay: Inhibition of cell migration in human PANC-1 cells incubated for 24 hrs by wound healing assay; type: functional, cell-based; details: dose 2.5-10 µM
In short: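 Monolayers at 80-90% confluence were scratched with a cross and washed three times with PBS. Eight fields were imaged at 0 h. Cells were then incubated with compound in medium containing 2% FBS, and the same fields were re-imaged at 24 h (100×). Closure % = (area 0 h − area 24 h)/area 0 h × 100; n = 3.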

BXPC-3 [18] = assay: Inhibition of Hh signaling pathway in human BXPC-3 cells assessed as reduction in Gli1 mRNA level incubated for 48 hrs by qRT-PCR analysis; type: cell-based; details: dose 2.5-10 µM
In short: (§1)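 Total RNA was extracted by column kit after 48 h treatment and checked spectrophotometrically. Gli1 and Ptch1 transcripts were quantified by real-time RT-qPCR with GAPDH as internal control. Results are fold change relative to the untreated group; three separate experiments.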

[19] = Toxicity in BALB/c nude mouse xenografted with human BxPC-3 cells assessed as inflammatory infiltration in liver at 5 to 15 mg/kg, ip qd for 21 days by H and E staining based analysis; details: in vivo, 504 h
[20] = target: Protein smoothened (Homo sapiens) (UniProt Q99835); assay: Antagonist activity at Smo (unknown origin) transfected in HEK293T cells incubated for 2 hrs by BODIPY-Cyclopamine based competitive binding assay; type: cell-based; details: filed as antagonist, dose 10-50 nM
Chain of Protein smoothened (Homo sapiens) (Q99835 whole entry): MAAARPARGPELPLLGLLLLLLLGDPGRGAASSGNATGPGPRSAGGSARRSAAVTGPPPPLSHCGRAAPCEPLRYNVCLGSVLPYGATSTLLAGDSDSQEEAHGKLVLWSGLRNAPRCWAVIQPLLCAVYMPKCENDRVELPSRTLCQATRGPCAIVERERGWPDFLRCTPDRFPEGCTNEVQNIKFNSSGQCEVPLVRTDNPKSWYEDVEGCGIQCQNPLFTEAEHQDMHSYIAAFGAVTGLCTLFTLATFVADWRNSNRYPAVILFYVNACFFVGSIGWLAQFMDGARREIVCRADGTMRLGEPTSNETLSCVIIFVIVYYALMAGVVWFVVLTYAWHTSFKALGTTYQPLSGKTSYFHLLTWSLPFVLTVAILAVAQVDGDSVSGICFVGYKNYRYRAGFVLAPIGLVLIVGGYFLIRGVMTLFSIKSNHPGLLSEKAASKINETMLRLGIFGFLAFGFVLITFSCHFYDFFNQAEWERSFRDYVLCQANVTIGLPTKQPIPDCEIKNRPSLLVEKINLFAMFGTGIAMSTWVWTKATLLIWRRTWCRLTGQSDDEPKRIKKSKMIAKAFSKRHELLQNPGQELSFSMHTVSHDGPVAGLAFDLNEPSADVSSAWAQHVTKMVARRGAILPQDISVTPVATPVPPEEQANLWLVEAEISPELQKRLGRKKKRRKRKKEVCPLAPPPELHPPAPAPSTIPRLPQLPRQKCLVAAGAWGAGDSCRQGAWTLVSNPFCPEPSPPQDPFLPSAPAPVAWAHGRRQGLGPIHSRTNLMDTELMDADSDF
In short: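 […] cells stably transfected with a Smo plasmid, with expression confirmed by Western blot. Cells (2×10^4/well) were grown 24 h in poly-L-lysine-coated wells, then fixed with 4% paraformaldehyde and DAPI-stained. BODIPY-cyclopamine (100 nM) was added together with test compound for 2 h. Green fluorescence was imaged by fluorescence microscopy.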

[21] = Toxicity in BALB/c nude mouse xenografted with human BxPC-3 cells assessed as cellular edema in lung at 5 to 15 mg/kg, ip qd for 21 days by H and E staining based analysis; details: in vivo, 504 h
[22] = Toxicity in BALB/c nude mouse xenografted with human BxPC-3 cells assessed as tissue fibrosis in kidneys at 5 to 15 mg/kg, ip qd for 21 days by H and E staining based analysis; details: in vivo, 504 h
BXPC-3 [23] = assay: Induction of apoptosis in human BXPC-3 cells assessed as viable cells at 8 uM incubated for 48 hrs by Annexin V-FITC/PI staining based flow cytometry (reference value: 91.5 %); type: functional; details: read-out: Activity
BXPC-3 [24] = assay: Induction of apoptosis in human BXPC-3 cells assessed as early apoptotic cells at 2.5 uM incubated for 48 hrs by Annexin V-FITC/PI staining based flow cytometry (reference value: 1.11 %); type: functional
PANC-1 [25] = assay: Inhibition of Hh signaling pathway in human PANC-1 cells assessed as reduction in Ptch1 mRNA level incubated for 48 hrs by qRT-PCR analysis; type: cell-based; in short: as §1

## CN(C)Cc1ccc(NC(=O)c2ccc(Nc3nccc(-c4cccnc4)n3)cc2)cc1
BXPC-3 [1]
  inhibition: Dose-dependent-effect
BXPC-3 [2]
  Activity: 1.37%
[3]
  Activity: Non-toxic
BXPC-3 [4]
  viability at 5 µM: 85.5%
BXPC-3 [5]
  Activity: 2.32%
[6]
  Activity: Non-toxic
[7]
  Activity: Non-toxic
PANC-1 [8]
  viability at 5 µM: 87.3%
PANC-1 [9]
  Activity: 7.2%
PANC-1 [10]
  Activity: 7.73%
PANC-1 [11]
  Activity: 8.18%
BxPC-3 [12]
  Activity: 73%
[13]
  Activity: Non-toxic
PANC-1 [14]
  Activity: 12.2%
BXPC-3 [15]
  Activity: 24%
BxPC-3 [16]
  inhibition: Active
PANC-1 [17]
  inhibition: Dose-dependent-effect
BXPC-3 [18]
  inhibition: Dose-dependent-effect
[19]
  Activity: Non-toxic
[20]
  Activity: Dose-dependent-effect; Exhibited Fluorescence Quenching Activity Similar To Compound 1
[21]
  Activity: Non-toxic
[22]
  Activity: Non-toxic
BXPC-3 [23]
  viability at 8 µM: 82.5%
BXPC-3 [24]
  Activity: 2.11%
PANC-1 [25]
  inhibition: Dose-dependent-effect
